According to publication PMC9543358 (British Journal of Clinical Pharmacology, 2022):
Values belong to the compound of their own block, whether it stands above or below them.

Key:
[1] = cited from earlier work
[2] = cited from earlier work; remark: listed apart in the source
[3] = Population pharmacokinetic model of cabotegravir plasma concentrations; type: in vivo, human; settings: for IIV of CL/F / IIV of F1 / IIV of KALA / IIV of KAoral / IIV of V2/F: interindividual variability; for Smoke on CL/F (fractional change of CL/F in current smokers): current smoker
Method in brief: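 Human plasma concentrations (23 926 from 1647 adults, HIV‑1‑infected and uninfected, 16 phase 1–3 studies; oral 10–60 mg, IM 200–800 mg) of the test compound were fitted in NONMEM (FOCE with interaction). The model was two‑compartment with first‑order oral and IM absorption and elimination, with a weight power function (shared exponents) on clearances and volumes. BQL data were handled by likelihood, with IOV on KALA/F1.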

albumin in human plasma = settings: cited from earlier work
HIV = settings: cited from earlier work
[4] = cited from earlier work; remark: listed apart in the source
[5] = base model, typical subject of 76.6 kg

IIV of CL/F ([3]; base model): 24.9%
IIV of F1 ([3]; base model): 17.2%
IIV of KALA ([3]; base model): 71.4%
IIV of KAoral ([3]; base model): 61.4%
IIV of V2/F ([3]; base model): 22.6%
CL/F, apparent central clearance [3, 5]: 0.16 L/h
KALA, absorption rate constant for LA IM injection [3, 5]: 0.000642 h⁻¹
KAoral, absorption rate constant for oral tablet [3, 5]: 1.12 h⁻¹
race and age as covariates of PK ([3]; covariate evaluation, final model): not significant covariates
BWT on V2/F and V3/F (exponent) ([3]; final model): 0.702
KALA lower in females than males ([3]; final model): 50.9%
KALA lower in subjects with BMI of 32.5 kg/m^2 (90th percentile) than BMI of 20.9 kg/m^2 (10th percentile) ([3]; final model): 28.6%
KAoral, absorption rate constant for oral tablet ([3]; final model): 1.41 h⁻¹
BMI exponent on KALA ([3]; final model, BMI/25.4): −0.766
CL/F, apparent central clearance ([3]; final model, BWT 76.6 kg, not current smoker): 0.151 L/h
Smoke on CL/F (fractional change of CL/F in current smokers) ([3]; final model): 17.4%
Smoke on CL/F (fractional change of CL/F in current smokers) ([3]; final model, listed as cabotegravir): 17.4%
Female on KALA (fractional change) ([3]; final model, female vs male): −50.9%
IIV of CL/F ([3]; final model): 23.3%
IIV of F1 ([3]; final model): 17.4%
IIV of KALA ([3]; final model): 57.9%
IIV of KAoral ([3]; final model): 89.4%
IIV of V2/F ([3]; final model): 20.3%
KALA, absorption rate constant for LA IM injection ([3]; final model, male, unsplit injection, BMI 25.4, needle length 1.5 inch): 0.000733 h⁻¹
NDL exponent on KALA ([3]; final model, needle length/1.5 inch): 0.478
Vd/F ([3]; human, plasma, other: oral tablet and LA IM injection, modelled together, V2/F, apparent central compartment volume of distribution, base model, typical subject of 76.6 kg): 5.5 L
dose proportionality of exposure ([3]; oral 10 to 60 mg, LA 200 to 800 mg): dose proportional
SMILES: C[C@H]1CO[C@@H]2Cn3cc(C(=O)NCc4ccc(F)cc4F)c(=O)c(O)c3C(=O)N12 [CAB, Cabotegravir]
apparent clearance ([1]; following oral dosing): 0.21 L/h
apparent volume of distribution ([1]; following oral dosing): 12.3 L
route of elimination ([1]; hepatic metabolism): hepatic metabolism via UGT1A1 with a minor component by UGT1A9
permeability classification [2]: high permeability
solubility classification [2]: low solubility
BWT on V2/F and V3/F (exponent) ([3]; base model, power function of baseline body weight): 0.675
binding in human plasma (primarily to albumin) (albumin in human plasma): > 99%
PA‐IC90, in vitro protein‐adjusted concentration resulting in 90% of the maximum inhibition of viral growth (HIV): 0.166 µg/mL

SMILES: C[C@@H]1CCO[C@H]2Cn3cc(C(=O)NCc4ccc(F)cc4F)c(=O)c(O)c3C(=O)N12 [DTG, dolutegravir]
CL/F higher in current smokers [4]: 16%
estimated absolute oral bioavailability higher in females than in males [4]: 21%
